This note sets out measurements from ChEMBL document CHEMBL3124909, “Heat shock protein 70 inhibitors. 2. 2,5'-thiodipyrimidines, 5-(phenylthio)pyrimidines, 2-(pyridin-3-ylthio)pyrimidines, and 3-(phenylthio)pyridines as reversible binders to an allosteric site on heat shock protein 70” (J Med Chem, 2014).

The test system of one assay is Kasumi 1. The assay is described as follows: Cytotoxicity against human Kasumi-1 cells after 72 hrs by alamar blue assay. The note with it: Homo sapiens, Kasumi 1, 72 h; read-out: IC50. Format: functional, cell-based. The essentials: (§1)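 Alamar Blue (resazurin) viability assay: attached cells (SKBr3) plated at 8000/well, suspension cells (Kasumi-1) at 20000/well, left 24 h at 37 °C, then drug added in triplicate for 72 h. Alamar Blue 50 μM added, fluorescence read 6 h later (ex 530, em 580 nm). Growth inhibition versus control corrected for time-zero population; IC50 = concentration giving 50% growth inhibition.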

Assay [1] in a line: Cytotoxicity against human SKBR3 cells after 72 hrs by alamar blue assay. It is filed as functional, SK-BR-3. The procedure, abridged:
as §1

The subject of assay [2] is SK-BR-3. In words: Induction of apoptosis in human SKBR3 cells assessed as c-PARP cleavage by Western blotting analysis. It is filed as functional. The essentials: (§2)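 Cells (SKBr3, MDA-MB-468, MiaPaCa-2 in DME/F12; MOLM-13 in RPMI; 10% FBS) grown to 60–70% confluence, then given inhibitor or DMSO. Lysis in 50 mM Tris pH 7.4, 150 mM NaCl, 1% NP-40. Protein measured by BCA, and client proteins or cleaved PARP detected by immunoblotting with peroxidase-conjugated secondary antibody.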

The test system of assay [3] is SK-BR-3. In words: Inhibition of HSP70 in human SKBR3 cells assessed as HER2 degradation by Western blotting analysis. Format: cell-based. The essentials:
as §2

The subject of assay [4] is MIA PaCa-2. In words: Inhibition of HSP70 in human MIAPaCa2 cells assessed as Raf-1 degradation at 1 to 20 uM by Western blotting analysis. It is filed as cell-based. The essentials: as §2
For assay [5], the system named is MDA-MB-468. In words: Inhibition of HSP70 in human MDA-MB-468 cells assessed as STAT-3 degradation at 0.5 to 25 uM by Western blotting analysis. Format: cell-based. The essentials: as §2
For assay [6], the system named is HEK293. The assay is described as follows: Inhibition of human HSP70 expressed in HEK293 cells assessed as inhibition of refolding of heat denatured luciferase at 10 uM incubated for 1 hr followed by heat treatment measured after 2 hrs by Western blotting analysis. It is filed as cell-based. The essentials: (§3)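 HEK293 cells cotransfected with C-terminal HA-luciferase plus N-terminal Flag-human Hsp70 or control vector. Two days later: cycloheximide 50 μg/mL, compound at 10 μM added just before 1 h at 45 °C, then recovery at 37 °C up to 2 h. Triton X-100 lysates cleared at 20000g; luciferase activity normalized to protein, expressed as % of pre-heat-shock activity; soluble proteins immunoblotted.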

The subject of assay [7] is MOLM-13. In words: Induction of apoptosis in human MOLM13 cells assessed as caspase 3/7 activation after 16 hrs by fluorescence assay. Format: functional, cell-based. The note with it: Homo sapiens, MOLM-13, 16 h; read-out: IC50. The procedure, abridged:
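MOLM-13 cells at 30000/well in RPMI, held up to 24 h (37 °C, 5% CO2), then exposed 16 h to compound or DMSO. Buffer with 10 mM HEPES pH 7.5, 2 mM EDTA, 0.1% CHAPS and 25 μM Z-DEVD-R110 substrate added; fluorescence read once signal stabilized. Percent apoptotic increase calculated relative to control cells.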

Assay [8] has as its system Heat shock 70 kDa protein (Homo sapiens). In words: Inhibition of HSP70 in human SKBR3 cells assessed as inhibition of HSP70-HOP-HSP90 complex formation after 24 hrs by Western blotting analysis. Particulars: SK-BR-3.
In assay [9] the test system is MIA PaCa-2. The assay is described as follows: Inhibition of HSP70 in human MIAPaCa2 cells assessed as STAT-3 degradation at 1 to 20 uM by Western blotting analysis. It is filed as cell-based. The procedure, abridged:
as §2

Assay [10] concerns MIA PaCa-2. The assay is described as follows: Inhibition of HSP70 in human MIAPaCa2 cells assessed as AKT degradation at 1 to 20 uM by Western blotting analysis. It is filed as cell-based. The essentials: as §2
Assay [11] has as its system HEK293. The assay is described as follows: Inhibition of HSP70 in HEK293 cells assessed as inhibition of refolding of heat denatured luciferase at 10 uM incubated for 1 hr followed by heat treatment measured after 2 hrs by Western blotting analysis. It is filed as cell-based. The note with it: Homo sapiens. The procedure, abridged:
as §3

In assay [12] the target is Heat shock protein HSP 90-beta (Homo sapiens) (UniProt P08238). The assay is described as follows: Displacement of GM-Cy3B from HSP90 in human SKBR3 cells after 24 hrs by fluorescence polarization assay. The note with it: SK-BR-3.
In assay [13] the test system is MOLM-13. In words: Inhibition of HSP70 in human MOLM13 cells assessed as STAT5 degradation at 1 to 20 uM by Western blotting analysis. It is filed as cell-based. The essentials: as §2
The subject of assay [14] is MDA-MB-468. The assay is described as follows: Inhibition of HSP70 in human MDA-MB-468 cells assessed as Raf-1 degradation at 0.5 to 25 uM by Western blotting analysis. It is filed as cell-based. The procedure, abridged: as §2
Assay [15] has as its target Receptor-type tyrosine-protein kinase FLT3 (Homo sapiens) (UniProt P36888). The assay is described as follows: Inhibition of HSP70 in human MOLM13 cells assessed as mutant FLT3 degradation at 1 to 20 uM by Western blotting analysis. Format: cell-based. The note with it: MOLM-13. The essentials:
as §2

Assay [16] has as its system SK-BR-3. The assay is described as follows: Inhibition of HSP70 in human SKBR3 cells assessed as Raf-1 degradation by Western blotting analysis. Format: cell-based. The procedure, abridged:
as §2

Structures are written as SMILES. pIC50: −log10 of the molar value. Activity calls are given as the source filed them. The rule behind the calls is not given here.

Heat shock protein HSP 90-beta (Homo sapiens), sequence (P08238 whole entry): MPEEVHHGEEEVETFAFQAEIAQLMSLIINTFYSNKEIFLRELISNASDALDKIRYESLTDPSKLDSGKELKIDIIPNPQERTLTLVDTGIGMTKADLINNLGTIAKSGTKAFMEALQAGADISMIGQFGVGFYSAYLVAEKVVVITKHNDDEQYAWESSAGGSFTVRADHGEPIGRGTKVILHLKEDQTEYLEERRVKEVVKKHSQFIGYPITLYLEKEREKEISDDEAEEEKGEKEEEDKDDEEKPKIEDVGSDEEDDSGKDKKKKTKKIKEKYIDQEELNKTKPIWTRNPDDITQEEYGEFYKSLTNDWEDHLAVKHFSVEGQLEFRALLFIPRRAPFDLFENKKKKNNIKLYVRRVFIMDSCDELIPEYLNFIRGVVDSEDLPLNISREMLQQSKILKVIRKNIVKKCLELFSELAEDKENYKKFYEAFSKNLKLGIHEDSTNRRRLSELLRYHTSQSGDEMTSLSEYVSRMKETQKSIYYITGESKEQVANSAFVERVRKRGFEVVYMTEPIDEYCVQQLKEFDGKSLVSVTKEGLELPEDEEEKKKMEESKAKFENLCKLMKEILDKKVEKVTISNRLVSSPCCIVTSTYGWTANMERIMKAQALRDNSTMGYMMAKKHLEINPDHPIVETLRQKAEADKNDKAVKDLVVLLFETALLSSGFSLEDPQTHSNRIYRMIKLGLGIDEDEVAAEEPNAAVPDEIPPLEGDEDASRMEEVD
Receptor-type tyrosine-protein kinase FLT3 (Homo sapiens), sequence (P36888 whole entry): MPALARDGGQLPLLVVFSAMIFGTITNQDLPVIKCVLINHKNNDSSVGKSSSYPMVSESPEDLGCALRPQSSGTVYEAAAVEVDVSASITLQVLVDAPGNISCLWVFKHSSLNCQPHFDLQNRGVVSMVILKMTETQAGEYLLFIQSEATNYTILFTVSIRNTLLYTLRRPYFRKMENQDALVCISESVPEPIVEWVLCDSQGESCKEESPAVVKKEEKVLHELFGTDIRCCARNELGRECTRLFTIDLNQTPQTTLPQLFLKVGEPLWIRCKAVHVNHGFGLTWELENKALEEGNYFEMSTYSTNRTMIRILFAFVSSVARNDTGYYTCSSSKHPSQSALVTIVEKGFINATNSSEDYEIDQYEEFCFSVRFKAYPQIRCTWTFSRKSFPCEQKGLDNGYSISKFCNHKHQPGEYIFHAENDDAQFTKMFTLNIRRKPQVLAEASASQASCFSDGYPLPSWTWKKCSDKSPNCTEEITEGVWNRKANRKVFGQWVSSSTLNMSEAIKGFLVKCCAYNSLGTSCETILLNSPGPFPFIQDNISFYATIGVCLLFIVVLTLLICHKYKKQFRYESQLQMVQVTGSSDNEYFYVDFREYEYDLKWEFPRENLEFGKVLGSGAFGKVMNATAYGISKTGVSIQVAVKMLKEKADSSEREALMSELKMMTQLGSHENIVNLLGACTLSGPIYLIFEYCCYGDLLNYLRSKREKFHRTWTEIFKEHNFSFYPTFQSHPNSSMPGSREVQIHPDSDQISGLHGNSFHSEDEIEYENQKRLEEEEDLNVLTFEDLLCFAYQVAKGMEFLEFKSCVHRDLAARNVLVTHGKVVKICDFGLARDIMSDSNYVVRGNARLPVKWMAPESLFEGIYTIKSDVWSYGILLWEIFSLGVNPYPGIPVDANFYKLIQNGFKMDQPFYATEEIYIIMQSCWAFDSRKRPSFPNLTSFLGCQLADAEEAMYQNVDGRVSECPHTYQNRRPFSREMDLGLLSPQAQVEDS

`CN1CCN(c2ncc(Sc3cccc(NC(=O)CN)c3)c(OCc3ccccc3)n2)CC1`: the figures for the pIC50 with Kasumi 1 and in the assay on MOLM-13 [7] were 5.64 and 5.72, respectively. This compound also displayed a GI in assay [1] of 2.1 µM. In addition, the INH is 1.5 µM in the assay with SK-BR-3 [2], 1.5 µM with SK-BR-3 [3], over 500 µM in assay [12] and 1.2 µM in the assay on SK-BR-3 [16]. Also, the inhibition result in the assay on MIA PaCa-2 [4], in the assay with MDA-MB-468 [5], with HEK293 [6], in the assay with MIA PaCa-2 [9], in the assay on MIA PaCa-2 [10] and in the assay on HEK293 [11] was “Active” throughout. The inhibition result (in the assay with MOLM-13 [13]; in the assay on MDA-MB-468 [14]; in assay [15]) was “Active” each time. Besides, the inhibition result in [8] was “Dose-dependent effect”.
